The values that follow come from ChEMBL document CHEMBL1146868, “Design, synthesis, and biophysical and biological evaluation of a series of pyrrolobenzodiazepine-poly(N-methylpyrrole) conjugates” (J Med Chem, 2006).

For one data set, the system named is K562. As to the kind of experiment: Cytotoxicity against human K562 cell line after 96 hrs by MTT assay. The data set is classed as functional. The settings on record: K562, 96 h.
Data set [1] concerns Panel NCI-60 (60 carcinoma cell lines). As to the kind of experiment: Cytotoxicity against human NCI60 cell line […]. In kind it is functional. The settings on record: for CC50: read-out: LC50 (the source's name). A general note: Tetrazolium dyes change colour on reduction, which living cells bring about.
Data set [2] concerns MCF7. As to the kind of experiment: Uptake in human MCF7 cells at 100 uM after 24 hrs. In kind it is ADME, cell-based. As to conditions: mcf7, 24 h; call rule not given here. An outline of the steps: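 MCF-7 cells were exposed to the conjugates for 24 h, at up to 100 µM. Cellular and nuclear uptake was assessed from intrinsic fluorescence.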
For another data set, the system named is Nucleic Acid. As to the kind of experiment: Inhibition of DNA transcription at 5 uM. In kind it is functional. An outline of the steps: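 In vitro transcription of a DNA template by a viral RNA polymerase. Read-out is the sites where transcription stops and the amount of full-length 266-nt transcript. Activity is expressed as 50% inhibition of full-length transcript synthesis.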

The test system of data set [3] is MCF7. The experiment in a line: Uptake in human MCF7 cells after <1 hr. The data set is classed as ADME, cell-based. The settings on record: mcf7, 1 h.

Usually GI50 stands for the concentration that inhibits growth by half. What is called TGI is the concentration giving total growth inhibition. On to `C=C1C[C@H]2C=Nc3cc(OCCCOc4cc5c(cc4OC)C(=O)N4CC(=C)C[C@H]4C=N5)c(OC)cc3C(=O)N2C1` [SJG-136], for which, in the data set with K562, the GI50 was determined as 0.0038 µM. For the same compound, in data set [1], it took 0.0074 µM to inhibit growth by half (GI50), net growth stopped (TGI) at 0.0871 µM and the CC50 turned out to be 0.562 µM.

In general, inhibition refers to the change of the read-out against control, counted positive when it falls. Low readings indicate a weak effect, high ones a strong effect. Take `COC(=O)c1cc(NC(=O)c2cc(NC(=O)c3cc(NC(=O)c4cc(NC(=O)CCCOc5cc6c(cc5OC)C(=O)N5CCC[C@H]5C=N6)cn4C)cn3C)cn2C)cn1C`: in the data set on MCF7 [2], the Drug uptake entry is “Active”. This compound also displayed a GI50 with K562 of 0.047 µM. Also, in data set [1], the GI50 was 0.007 µM, the TGI is 0.018 µM and the CC50 was 1.51 µM. The same compound gave an inhibition in the data set with Nucleic Acid of 50%.

Regarding `COC(=O)c1cc(NC(=O)c2cc(NC(=O)c3cc(NC(=O)CCCOc4cc5c(cc4OC)C(=O)N4CCC[C@H]4C=N5)cn3C)cn2C)cn1C`, the Drug uptake entry in the data set on MCF7 [2] is on record as “Active”. The compound also had a GI50 with K562 of 0.041 µM. Moreover, in data set [1], it took 0.015 µM to inhibit growth by half (GI50), net growth stopped (TGI) at 0.032 µM and the CC50 stood at 1.07 µM. In the data set on Nucleic Acid, this compound yielded an inhibition of 50%.

Regarding `COC(=O)c1cc(NC(=O)CCCOc2cc3c(cc2OC)C(=O)N2CCC[C@H]2C=N3)cn1C`, in the data set on MCF7 [3], the Drug uptake entry is “Active”. In the data set on K562, this compound came in with a GI50 of 0.051 µM. For the same compound, in data set [1], it took 0.047 µM to inhibit growth by half (GI50), total growth inhibition (TGI) required 0.323 µM and the CC50 was 11.5 µM. Also, the inhibition with Nucleic Acid amounted to 50%.

For `COC(=O)c1cc(NC(=O)c2cc(NC(=O)c3cc(NC(=O)c4cc(NC(=O)c5cc(NC(=O)c6cc(NC(=O)CCCOc7cc8c(cc7OC)C(=O)N7CCC[C@H]7C=N8)cn6C)cn5C)cn4C)cn3C)cn2C)cn1C`, in the data set with MCF7 [2], the Drug uptake result is recorded as “Active”. This compound had a GI50 with K562 of 0.03 µM. Moreover, in data set [1], halving of growth (GI50) required 0.008 µM, the TGI stood at 0.054 µM and the CC50 was 1.9 µM. For the same compound, in the data set on Nucleic Acid, the inhibition came out at 50%.

In the case of `COC(=O)c1cc(NC(=O)c2cc(NC(=O)c3cc(NC(=O)CCOc4cc5c(cc4OC)C(=O)N4CCC[C@H]4C=N5)cn3C)cn2C)cn1C`, halving of growth in the data set on K562 (GI50) required 0.346 µM. For the same compound, in data set [1], the concentration for 50% growth inhibition (GI50) came out at 0.047 µM, the total growth inhibition concentration (TGI) is 1.76 µM and the CC50 came out at 56.2 µM.

In turn, `COC(=O)CCCOc1cc2c(cc1OC)C(=O)N1CCC[C@H]1C=N2` registered a GI50 with K562 of 0.526 µM. In data set [1], the GI50 stood at 1.74 µM, net growth stopped (TGI) at 11.8 µM and the CC50 was found to be 46.8 µM.

Take `COC(=O)c1cc(NC(=O)c2cc(NC(=O)c3cc(NC(=O)CCCN(C)C)cn3C)cn2C)cn1C`: in the data set with K562, the GI50 is greater than 10 µM. In addition, in data set [1], halving of growth (GI50) required 72.4 µM, the TGI was greater than 100 µM and the CC50 is greater than 100 µM.

Turning to `COC(=O)c1cc(NC(=O)c2cc(NC(=O)c3cc(NC(=O)CCCOc4cc5c(cc4OC)C(=O)N4CCC[C@H]4C(=O)N5)cn3C)cn2C)cn1C`, the GI50 with K562 was greater than 10 µM. Further, in data set [1], growth was halved (GI50) at 49 µM, the total growth inhibition concentration (TGI) is greater than 50 µM and the CC50 was greater than 50 µM.

For `COC(=O)c1cc(NC(=O)c2cc(NC(=O)CCCOc3cc4c(cc3OC)C(=O)N3CCC[C@H]3C=N4)cn2C)cn1C`, in the data set on MCF7 [2], the Drug uptake entry is “Active”. For the same compound, the GI50 with K562 amounted to 0.0071 µM. In data set [1], the GI50 worked out at 0.011 µM, the TGI came out at 0.12 µM and the CC50 turned out to be 10 µM. Also, the inhibition in the data set on Nucleic Acid was found to be 50%.

In turn, `COC(=O)c1cc(NC(=O)c2cc(NC(=O)c3cc(NC=O)cn3C)cn2C)cn1C` gave a GI50 in the data set on K562 greater than 10 µM. Also, in data set [1], growth was halved (GI50) at 16.6 µM, the TGI was determined as 44.7 µM and the CC50 stood at 85.1 µM.

For `COC(=O)c1cc(NC(=O)c2cc(NC(=O)c3cc(NC(=O)c4cc(NC(=O)c5cc(NC(=O)CCCOc6cc7c(cc6OC)C(=O)N6CCC[C@H]6C=N7)cn5C)cn4C)cn3C)cn2C)cn1C`, in the data set with MCF7 [2], the Drug uptake result is “Active”. In the data set with K562, this compound yielded a GI50 of 0.083 µM. Further, in data set [1], the GI50 was 0.009 µM, the TGI worked out at 0.029 µM and the CC50 turned out to be 1.26 µM. In the data set with Nucleic Acid, this compound gave an inhibition of 50%.
